# Compound activity: PubChem, The Scripps Research Institute Molecular Screening Center
# M4 ag: human M4 muscarinic receptor agonists, primary screen, CHO-K1 cells, Fluo-8 calcium fluorescence. Muscarinic acetylcholine receptor M4 (Homo sapiens), P08173. CHO-K1 hM4/Gqi5; vehicle 0%, full acetylcholine response 100%. hit rate 0.14% among 360,000. activation, % at 3 µM;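 active = activation above the run mean over all test wells plus 3 SD, cut at about 32% in these data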;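 also: peak over basal fluorescence ratio per well then scaled between controls; 0% = DMSO wells and 100% = acetylcholine at EC100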
# TAAR1 ag: human TAAR1 agonists, primary screen, Fluo-8 calcium fluorescence, CHO RD-HGA16 cells. hit rate 0.99% among 360,000. Trace amine-associated receptor 1 (Homo sapiens), Q96RJ0. AID 624467, 2012. activation, % at 3 µM. vehicle wells 0%, saturating PEA agonist 100%;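 active = activation above the mean activation of all test compounds in the run plus 3 SD, cut at about 38% in these data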
# Target sequence (Q96RJ0 whole entry, looked up): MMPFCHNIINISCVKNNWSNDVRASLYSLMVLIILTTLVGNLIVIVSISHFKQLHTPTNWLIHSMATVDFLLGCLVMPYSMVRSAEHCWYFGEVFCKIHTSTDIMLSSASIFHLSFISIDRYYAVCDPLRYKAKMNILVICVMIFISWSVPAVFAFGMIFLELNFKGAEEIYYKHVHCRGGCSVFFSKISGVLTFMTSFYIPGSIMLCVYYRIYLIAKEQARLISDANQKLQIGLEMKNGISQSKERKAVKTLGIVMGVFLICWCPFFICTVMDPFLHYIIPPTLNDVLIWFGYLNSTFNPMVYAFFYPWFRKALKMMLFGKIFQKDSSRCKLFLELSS
#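 Benchmarks: low control DMSO, high control PEA (EC100); System: CHO RD-HGA16 cells carrying human TAAR1 plus Gα16; Detection: Fluo-8 fluorescence, 5 s baseline then 140 s kinetic read; Schedule: 17-24 h plating, Fluo-8 75 min 37 °C, 30 min RT; Read-out basis: % activation from peak over basal fluorescence ratio, DMSO-to-PEA scaled.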
# CHRM4 antagonist: human M4 muscarinic receptor antagonists, primary screen, CHO cells, Fluo-8 calcium fluorescence; CHO-hM4 cells, ACh EC80; inhibition, % at 3 µM; hit rate 0.73% among 360,000; AID 624125, 2012;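 active = inhibition above its plate's cutoff, the mean inhibition of sample wells plus 3 SD, cut at about 27% in these data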;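 also: 0% = acetylcholine EC80 with DMSO and 100% = DMSO without agonist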
# M4 PAM: human M4 muscarinic receptor positive allosteric modulators, primary screen, CHO-K1 cells, Fluo-8 calcium fluorescence | Muscarinic acetylcholine receptor M4 (Homo sapiens), P08173 | CHO-K1 hM4/Gqi5, ACh EC20; 0% = ACh EC20, 100% = maximal ACh | activation, % at 3 µM | hit rate 0.4% among 360,000;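 active = activation above its plate's cutoff, the mean activation of sample wells plus 3 SD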
# TAAR1 antagonist: human TAAR1 antagonists, primary screen, Fluo-8 calcium fluorescence, CHO RD-HGA16 cells. Trace amine-associated receptor 1 (Homo sapiens), Q96RJ0. antagonist. inhibition, % at 3 µM. hit rate 1.5% among 360,000. AID 624466, 2012;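 active = inhibition above a per-plate cutoff, the mean inhibition of test compounds on that plate plus 3 SD, cut at about 49% in these data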;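 also: 0% = DMSO plus EC80 beta-PEA response and 100% = DMSO alone without agonist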
#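 Test system – hTAAR1-expressing CHO RD-HGA16 cells, Gα16-coupled · Also added – β-PEA at EC80 concentration, post-compound challenge · Compound – 3 µM, single point · Incubation – dye loading 75 min at 37 °C, then 30 min room temperature · Measured by – Fluo-8 intracellular calcium dye fluorescence, real-time kinetic reads · Benchmarks – vehicle and agonist controls · Replicates – singlicate, one well per test compound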
# nonsel antag count: nonselective antagonists in TAAR1 counter-screen cells, counter-screen for hTAAR1 antagonist project, cell-based, fluorescence, calcium. shares compounds with TAAR1 antagonist. inhibition, % at 3 µM. hit rate 77% among 2,400. counterscreen cell line, antagonist mode; in the data active = inhibition above about 22%;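 also: CHO-Ga16 host cells stimulated with ATP at an EC80 level; 0% = agonist EC80 plus vehicle and 100% = vehicle without agonist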
# TAAR1 antag conf: human TAAR1 antagonists, retest of hits, confirmation, cell-based, fluorescence; shares compounds with TAAR1 antagonist; hit rate 40% among 2,400; inhibition, % at 3 µM; TAAR1-expressing cells, fluorescence antagonist read-out; in the data active = inhibition above about 49%;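 also: CHO-Ga16 host cells challenged with agonist PEA near its EC80; 0% = agonist at EC80 plus vehicle and 100% = vehicle with no agonist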
# Ga16 nonsel ag: calcium activation in Ga16-expressing cells, counter-screen for TAAR1 antagonist project, cell-based, fluorescence. hit rate 18% among 2,400. AID 651953, 2012. shares compounds with TAAR1 antagonist. agonist counterscreen. activation, % at 3 µM; in the data active = activation above about 12%;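 also: 0% = vehicle wells and 100% = saturating stimulus response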
# TAAR1 ag count: TAAR1 activation by candidate antagonists – cell-based, fluorescence, counter-screen for TAAR1 antagonist project. hTAAR1 cell line, agonist mode. shares compounds with TAAR1 antagonist. AID 651955, 2012. hit rate 2% among 2,400. activation, % at 3 µM; in the data active = activation above about 37%;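 also: CHO cells stably expressing TAAR1 with calcium dye readout; 0% = DMSO vehicle and 100% = full agonist response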
# * marks the source's active call; other numbers are inactive results; x = no result given. Only some compounds are listed: those with a hit (about 3% of all), similar ones and a draw of the others.
SMILES,M4 ag,TAAR1 ag,CHRM4 antagonist,M4 PAM,TAAR1 antagonist,nonsel antag count,TAAR1 antag conf,Ga16 nonsel ag,TAAR1 ag count
O=C(CSc1n[nH]c(-c2ccncc2)n1)Nc1ccc(Cl)cc1,6,26,-6,1,15,x,x,x,x
CN1CCN(c2ccc(S(=O)(=O)N3CCCCC3)cn2)CC1,1,1,5,17,-25,x,x,x,x
COc1cc(-c2nc3ccc(C)cn3c2NCc2ccccc2)ccc1SC1CCCCC1,3,6,8,-1,54*,25*,30,2,0
CC(C)Oc1ccccc1-c1cc(C(=O)N/N=C/c2cccnc2)c2ccccc2n1,10,9,3,-9,50*,21,30,6,5
Cc1ccc(NC(=O)Cn2sc3nc(C)cc(C)c3c2=O)c(Cl)c1,25,25,10,-7,-11,x,x,x,x
CSc1ccc(C(=O)NCC2CCN(C(=O)C(=O)c3cc4ccccc4o3)CC2)cc1,x,2,x,x,-23,x,x,x,x
CCCSc1nnc(NC(=O)Nc2ccccc2)s1,3,40*,-5,14,8,x,x,x,x
CCCN(C)C1CN(Cc2cn(Cc3cccc(Cl)c3)nn2)S(=O)(=O)C1 (stereo unspecified),1,1,-9,1,0,x,x,x,x
CCOC(=O)CN1CCCc2nc(C)c(C)cc21,x,1,x,x,-9,x,x,x,x
CC1(c2nnnn2-c2ccc3c(c2)OCCO3)CCC(=O)N1CCOc1ccccc1 (stereo unspecified),1,2,-5,2,-17,x,x,x,x
CCCN(CC1CC1)C(=O)COC(=O)c1ccc2c(c1)C(=O)N(c1ccc(OCC)cc1)C2=O,9,33,0,-10,55*,30*,40,7,6
COC(=O)[C@@]12C[C@@H](CC(=O)NCCc3ccccc3OC)C(=O)N(CCc3ccc(OC)c(OC)c3)C1=CCC(C)(C)C2,24,28,2,-8,-9,x,x,x,x
Cc1ccc(-c2noc(CCC(=O)N3CCN(c4cc(C)ccc4C)CC3)n2)cc1,0,0,-6,8,-35,x,x,x,x
Cc1cccc(OCC(O)Cn2c(N3CCCCC3)nc3c2c(=O)n(C)c(=O)n3C)c1 (stereo unspecified),11,12,9,-13,64*,30*,42,8,10
CCOC(=O)C1CCN(C(C)=C2C(=O)c3ccccc3C2=O)CC1,-1,5,7,17*,-11,x,x,x,x
COc1ccc(NC(=S)NCCN2CCOCC2)c(OC)c1,1,5,-5,16*,4,x,x,x,x
O=C(NCCCn1ccnc1)c1sc2cc([N+](=O)[O-])ccc2c1Cl,3,2,-13,10,7,x,x,x,x
CSc1ccccc1NC(=O)N1CCCC(C(=O)c2ccc3c(c2)OCO3)C1 (stereo unspecified),0,1,3,-3,-17,x,x,x,x
O=C(C(=O)N1CCC(CNS(=O)(=O)c2cc(C(F)(F)F)cc(C(F)(F)F)c2)CC1)c1cc2ccccc2o1,x,1,x,x,-31,x,x,x,x
O=C(NCc1ccc(Cl)c(Cl)c1)c1cc(C2CCCCN2C(=O)c2ccccc2)on1 (stereo unspecified),3,0,-8,1,-2,x,x,x,x
COc1cc(CNCCCO)ccc1OCC(=O)NC(C)(C)C,0,1,0,-7,2,x,x,x,x
O=C(c1cc(-c2ccncc2)nc2ccccc12)N1CCN(Cc2ccccc2)CC1,18,19,3,1,57*,19,40,12*,14
O=C(Nc1cccc(-c2nnc(-c3ccco3)o2)c1)C(c1ccccc1)c1ccccc1,4,18,6,-2,64*,29*,39,2,0
COc1ccc(-n2ncc3c(N4CCN(Cc5ccccc5)CC4)ncnc32)cc1,11,10,9,-10,60*,28*,50*,8,5
Cc1ccc(C(=O)Nc2ccc(C)c(S(=O)(=O)Nc3ccccc3Cl)c2)s1,3,5,17,-7,68*,20,23,3,-1
SMILES,M4 ag,TAAR1 ag,CHRM4 antagonist,M4 PAM,TAAR1 antagonist,nonsel antag count,TAAR1 antag conf,Ga16 nonsel ag,TAAR1 ag count
COc1ccccc1Cc1c(-c2ccc(F)cc2)nc2c3ccccc3ccn12,x,-1,x,x,-2,x,x,x,x
COc1ccc(C2=NOC(Cn3nc(C(=O)NCc4ccco4)cc3-c3ccccc3)C2)cc1 (stereo unspecified),24,19,17,-6,66*,34*,56*,9,6
O=C1c2cc(Cl)ccc2OC2(CCNCC2)C12CC(c1ccc(Cl)cc1)=NO2 (stereo unspecified),4,x,3,6,x,x,x,x,x
COc1cc(/C=N/NC(=O)c2ccccn2)ccc1OC(=O)c1ccccc1Br,17,7,-12,-5,70*,35*,53*,9,5
COc1ccc(CN(C)C(=O)c2ccccc2OCc2c(C)noc2C)c(OC)c1,6,1,7,-4,-4,x,x,x,x
COc1cccc(OC)c1C(=O)NC(=S)N1CCN(c2ccc(C(F)(F)F)cc2[N+](=O)[O-])CC1,14,15,-2,-10,81*,31*,51*,7,5
O=C(N/N=C/C=C/c1ccccc1[N+](=O)[O-])c1cc(-c2ccccc2)n[nH]1,10,24,2,-1,60*,24*,39,9,7
CCN(CC(=O)Nc1ccc(NC(C)=O)cc1)C(=O)c1ccc(N(C)S(=O)(=O)c2ccc(C)cc2)cc1,1,-4,1,-2,101*,1,-2,1,-2
COc1ccc2c(c1)[nH]c1c(=O)n(/N=C/C3C(C)C=C(C)CC3C)c(=O)[nH]c12 (stereo unspecified),3,17,-1,-6,62*,21,41,7,9
COc1cc(-c2noc(C)c2/C=C/c2cccc([N+](=O)[O-])c2)cc(OC)c1OC,1,11,-5,5,74*,28*,42,2,0
